14 compounds from ChEMBL document CHEMBL1132439, “Selective A(3) adenosine receptor antagonists: water-soluble 3, 5-diacyl-1,2,4-trialkylpyridinium salts and their oxidative generation from dihydropyridine precursors” (J Med Chem, 1999) can be followed below.

One may read the Ki as a dissociation constant, usually derived from enzyme kinetics or from competition with a known ligand. A low value points to tighter binding.

In one assay the target is Adenosine receptor A2a (Rattus norvegicus, UniProt P30543). Briefly: Displacement of [3H]CGS-21680 from Adenosine A2A receptor of rat striatal membranes. It counts as cell membranes, Membrane. The procedure, abridged: (§1)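 Rat striatal membranes prepared with adenosine deaminase 3 units/mL, also present in a 30 min preincubation at 30 °C and during radioligand incubation. Nonspecific binding defined with 20 μM 2-chloroadenosine. Compounds dissolved in DMSO, diluted in buffer (≤1% DMSO). Filtration over GF/B filters. IC50 from at least five competitor concentrations spanning 3 log units, converted to Ki by Cheng-Prusoff; n = 3–6, or % specific binding displaced at 10⁻⁴ M.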
Background: Loss of bound radioactivity is the signal in a displacement assay; it reports binding, not function.

The target of a further assay is T1, Adenosine receptor A1 (Rattus norvegicus, UniProt P25099).
T1 sequence (P25099 whole entry): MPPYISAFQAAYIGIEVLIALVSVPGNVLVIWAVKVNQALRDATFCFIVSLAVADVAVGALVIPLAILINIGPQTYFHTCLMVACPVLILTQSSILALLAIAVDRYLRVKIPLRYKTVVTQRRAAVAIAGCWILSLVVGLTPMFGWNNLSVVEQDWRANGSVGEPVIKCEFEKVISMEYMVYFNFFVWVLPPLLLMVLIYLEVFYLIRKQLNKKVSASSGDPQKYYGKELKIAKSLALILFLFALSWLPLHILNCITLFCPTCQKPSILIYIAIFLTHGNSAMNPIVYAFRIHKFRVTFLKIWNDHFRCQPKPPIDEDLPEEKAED
Briefly: (§2) Displacement of [3H]R-PIA from Adenosine A1 receptor of rat brain membranes. It counts as cell membranes, Membrane. In short, it runs like this:
(§3)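 Rat cerebral cortex membranes prepared with adenosine deaminase 3 units/mL, also present in a 30 min preincubation at 30 °C and during radioligand incubation. Nonspecific binding defined with 10 μM 2-chloroadenosine. Compounds dissolved in DMSO, diluted in buffer (≤1% DMSO). Filtration over GF/B filters.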

The target in assay [1] is T2, Adenosine receptor A1 (Rattus norvegicus) (UniProt P25099).
T2 sequence (whole entry): T1 sequence (P25099 whole entry)
Kind of assay: Displacement of [3H]R-PIA from Adenosine A1 receptor from rat brain membranes at 10^-4M. It counts as cell membranes. As to conditions: Membrane. The procedure, abridged: as §3

Assay [2] addresses Adenosine receptor A2a (Rattus norvegicus) (UniProt P30543). Briefly: Displacement of [3H]CGS-21680 from Adenosine A2A receptor of rat striatal membranes at 10^-4M. As to conditions: Membrane. It counts as cell membranes. The procedure, abridged:
as §1

In assay [3] the target is T2, Adenosine receptor A1 (Rattus norvegicus). Described as §2. As to conditions: Membrane. It counts as cell membranes. In short, it runs like this: as §3

Adenosine receptor A2a (Rattus norvegicus), sequence (P30543 whole entry): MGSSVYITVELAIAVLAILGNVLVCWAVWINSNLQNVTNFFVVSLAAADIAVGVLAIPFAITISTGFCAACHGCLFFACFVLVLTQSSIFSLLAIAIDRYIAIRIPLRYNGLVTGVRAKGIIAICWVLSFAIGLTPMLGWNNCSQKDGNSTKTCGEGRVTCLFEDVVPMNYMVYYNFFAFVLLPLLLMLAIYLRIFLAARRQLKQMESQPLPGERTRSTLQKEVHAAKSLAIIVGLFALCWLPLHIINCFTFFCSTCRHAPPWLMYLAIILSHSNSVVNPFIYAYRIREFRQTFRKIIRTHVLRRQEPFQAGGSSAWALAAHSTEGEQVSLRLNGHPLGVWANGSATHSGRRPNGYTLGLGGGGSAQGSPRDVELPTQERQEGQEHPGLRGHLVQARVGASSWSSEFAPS
Adenosine receptor A2a, sequence (P30543 whole entry): as above

Take `CCOC(=O)c1c(CCN2C(=O)c3ccccc3C2=O)c(C(=O)SCC)c(CC)[n+](C)c1-c1ccccc1`: the inhibition constant (Ki) is 2.15 µM on Adenosine receptor A2a and 1.53 µM at Adenosine receptor A1.

Regarding `CCCCc1c(C(=O)SCC)c(CC)c(C(=O)OCC)c(-c2ccccc2)[n+]1C`, the inhibitory constant (Ki) turned out to be 6.02 µM at Adenosine receptor A2a and 14.5 µM at Adenosine receptor A1.

On to `CCOC(=O)c1c(CC)c(C(=O)SCC)c(CC)[n+](C)c1C1CCCC1`, for which the Ki on Adenosine receptor A2a was found to be 7.72 µM.

As for `CCSC(=O)c1c(CC)c(C(=O)OCCF)c(-c2ccccc2)[n+](C)c1CC`, the Ki on Adenosine receptor A2a was found to be 56.6 µM. This compound gave a Displacement in assay [1] of 30%.

Take `CCC[n+]1c(CC)c(C(=O)SCC)c(CC)c(C(=O)OCC)c1-c1ccccc1`: the affinity at Adenosine receptor A1, expressed as Ki, was 76.9 µM. For the same compound, the Displacement in assay [2] amounted to 28%.

For the compound `CCOC(=O)c1c(CC)c(C(=O)SCC)c(C)[n+](C)c1-c1ccccc1`, on Adenosine receptor A2a, the Ki is 20.8 µM. The Displacement in assay [1] is 22%.

For the compound `CCOC(=O)c1c(CC)c(C(=O)SCC)c(CC)[n+](CC)c1-c1ccccc1`, the Displacement in assay [2] stood at 25%.

In the case of `CCOC(=O)c1c(CC)c(C(=O)SCC)c(C2CCC2)[n+](C)c1-c1ccccc1`, the inhibition constant Ki at Adenosine receptor A2a amounted to 33.2 µM; on Adenosine receptor A1 it was 88 µM.

Consider `CCCOC(=O)c1c(CCSC(C)=O)c(C(=O)SCC)c(CC)[n+](C)c1-c1ccccc1`, for which affinity on Adenosine receptor A2a was put at a Ki of 53.2 µM. Besides, in assay [1], the Displacement came out at 45%.

Turning to `CCCOC(=O)c1c(CCC)c(C(=O)SCC)c(CCOCc2ccccc2)[n+](C)c1-c1ccccc1`, in assay [3], the Displacement is 21%. This compound also displayed a Ki at Adenosine receptor A2a of 11.9 µM.

On to `CCCOC(=O)c1c(CCC)c(C(=O)SCC)c(CC)[n+](C)c1-c1ccccc1`, for which the Displacement in assay [1] was less than 10%; in assay [2], 25%.

In the case of `CCOC(=O)c1c(CC)c(C(=O)SCC)c(CC)[n+](C)c1-c1ccccc1`, the Ki was found to be 11.6 µM on Adenosine receptor A2a and 31.9 µM on Adenosine receptor A1.

On Adenosine receptor A2a, `CCCOC(=O)c1c(CC)c(C(=O)SCC)c(CC)[n+](C)c1-c1ccccc1` yielded a Ki of 18.7 µM. This compound came in with a Displacement in assay [1] of less than 10%.

In the case of `CCCOC(=O)c1c(CCC)c(C(=O)SCCCF)c(CC)[n+](C)c1-c1ccccc1`, the affinity at Adenosine receptor A2a, expressed as Ki, was 7.37 µM. In addition, the Displacement in assay [1] is less than 10%.
